Bioassay records from PubChem.
DSG3 Ab inh = inhibitors of pemphigus antibody binding to DSG3, primary screen, biochemical, bead-based, flow cytometry, scFv-GFP | DSG3-coupled beads, scFv-anti-DSG3-GFP binding; stronger effect = lower value | Desmoglein-3 (Homo sapiens), P32926 | binding (percent of control), % at 10 µM | 310,000 compounds, 0.48% hits;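 active means binding more than 3 SD below its plate's average and above zero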
GPR7 antagonist = GPR7 receptor antagonists, primary screen, cell-based, fluorescence, single concentration; 290,000 compounds, 1.1% hits; inhibition, % at 4.4 µM; AID 1861, 2009; GPR7-expressing cells, fluorescence antagonist assay; Neuropeptides B/W receptor type 1 (Homo sapiens), P48145; in the data active means inhibition above about 16%, passing the limit was not always enough;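 further: cells stimulated with the agonist NPW; 0% = agonist with vehicle and 100% = vehicle without agonist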
pCIP destab = p/CIP-EGFP fusion destabilizers, primary screen, fluorescence, F442A cells; Q05BA5; decrease of EGFP signal, % at 10 µM; 16 h; AID 1984, 2009; 290,000 compounds, 0.01% hits;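 active means EGFP signal decrease of at least 30% at 10 µM or well 3 SD below plate mean, unless failing retest; inactive means the rest, including hits failing retest or dose response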
Target sequence (Q05BA5 1-1403): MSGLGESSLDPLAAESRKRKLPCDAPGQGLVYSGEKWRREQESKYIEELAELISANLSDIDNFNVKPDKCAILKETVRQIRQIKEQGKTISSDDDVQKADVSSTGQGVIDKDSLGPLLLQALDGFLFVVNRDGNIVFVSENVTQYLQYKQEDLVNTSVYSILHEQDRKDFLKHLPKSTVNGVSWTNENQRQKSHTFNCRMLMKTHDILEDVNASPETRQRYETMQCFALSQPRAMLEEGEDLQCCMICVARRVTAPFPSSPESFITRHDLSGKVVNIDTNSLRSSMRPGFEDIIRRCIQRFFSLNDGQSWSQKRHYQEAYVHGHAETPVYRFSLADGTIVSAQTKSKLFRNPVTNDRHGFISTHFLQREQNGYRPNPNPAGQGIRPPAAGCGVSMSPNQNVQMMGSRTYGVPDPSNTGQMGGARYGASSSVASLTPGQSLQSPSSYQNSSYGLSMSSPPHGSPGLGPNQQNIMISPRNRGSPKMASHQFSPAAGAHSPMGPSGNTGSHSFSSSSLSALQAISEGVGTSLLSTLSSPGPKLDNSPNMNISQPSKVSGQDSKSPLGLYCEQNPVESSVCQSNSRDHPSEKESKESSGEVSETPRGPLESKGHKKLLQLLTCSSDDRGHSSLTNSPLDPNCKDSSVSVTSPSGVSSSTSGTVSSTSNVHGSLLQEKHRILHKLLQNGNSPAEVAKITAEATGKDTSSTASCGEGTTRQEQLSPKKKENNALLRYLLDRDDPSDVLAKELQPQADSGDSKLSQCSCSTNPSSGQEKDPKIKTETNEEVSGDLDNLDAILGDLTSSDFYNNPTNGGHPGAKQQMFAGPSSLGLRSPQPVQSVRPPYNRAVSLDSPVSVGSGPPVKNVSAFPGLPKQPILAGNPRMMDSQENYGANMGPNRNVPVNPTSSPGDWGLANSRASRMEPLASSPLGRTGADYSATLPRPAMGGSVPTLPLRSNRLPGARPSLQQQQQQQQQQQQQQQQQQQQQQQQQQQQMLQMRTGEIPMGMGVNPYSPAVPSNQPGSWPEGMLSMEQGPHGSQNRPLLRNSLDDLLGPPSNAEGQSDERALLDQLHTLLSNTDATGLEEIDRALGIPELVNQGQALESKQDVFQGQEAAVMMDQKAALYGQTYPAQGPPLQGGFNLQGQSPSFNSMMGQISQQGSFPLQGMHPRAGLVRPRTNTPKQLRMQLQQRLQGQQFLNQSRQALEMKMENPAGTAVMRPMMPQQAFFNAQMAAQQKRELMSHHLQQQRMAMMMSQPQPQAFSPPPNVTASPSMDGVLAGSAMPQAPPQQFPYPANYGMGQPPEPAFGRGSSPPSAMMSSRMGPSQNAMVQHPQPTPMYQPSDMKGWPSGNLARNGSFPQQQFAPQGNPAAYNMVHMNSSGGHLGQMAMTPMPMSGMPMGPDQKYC
T cell HTS = modulators of CD8 T cell-vesicle binding, primary screen, mouse 2C CD8+ T cells, flow cytometry. 2C CD8+ T cell-vesicle binding; stronger effect = lower value. response (vesicle binding), % at 7 µM. 330,000 compounds, 0.068% hits. AID 2052, 2009;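 active means response, share of CD8 T cells binding vesicles, and their 90th percentile fluorescence all below set limits, cut at about 80% in these data, passing the limit was not always enough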;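 further: values below 100% mean blocked vesicle binding to the CD8+ T cells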
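Assay system: 2C TCR transgenic mouse naive CD8+ T cells, MACS-purified | Read-out: CD8+ gate FL2 mean fluorescence as % of same-row positive control | Signal: High-throughput flow cytometry with anti-B7-1 and anti-CD8 staining | Timing: Binding step 1.5 h, 37 °C, antibody labelling 20 min, ice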
CHT PAM = CHT positive allosteric modulators, primary screen, cell-based, membrane potential dye, choline EC20. High affinity choline transporter 1 (Homo sapiens), Q9GZV3. CHT-expressing cells; stronger effect = higher value; LV-AA mutant CHT in HEK293 cells. B-score at 10 µM. 310,000 compounds, 0.49% hits. AID 488977, 2010;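 active means initial fluorescence not abnormally high and integrated response B-score, plate-corrected, over 3 SD above library mean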
CHT inh = inhibitors of human choline transporter CHT | CHT-expressing cells, membrane potential dye, choline response; stronger effect = lower value | B-score at 10 µM | 310,000 compounds, 0.86% hits | AID 488975, 2010;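 active means B-score over 3 SD under the library average, and starting fluorescence ratio not unusually high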;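 further: choline stimulus applied at its EC90 after an EC20 pre-addition; B-score computed on integrated fluorescence ratio after choline addition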
The depositor's hits bear a star; i = inactive; u = inconclusive; x = no result given. Hits are enriched below; roughly 2.3% of the tested compounds scored in any of these assays.

SMILES | DSG3 Ab inh | GPR7 antagonist | pCIP destab | T cell HTS | CHT PAM | CHT inh
COc1ccc(CN2CCC[C@]3(N[C@H](c4ccc(C)cc4)[C@@H]4C(=O)N(Cc5ccccc5)C(=O)[C@@H]43)C2=O)cc1 | 109 | x | x | x | x | x
CC(=O)Nc1ccc(S(=O)(=O)NCCC(=O)OCC(=O)NNC(=O)c2ccccc2)cc1 | 103 | x | x | 193 | i | i
O=C(OCC(=O)N1CCN(S(=O)(=O)c2ccc(Cl)cc2)CC1)c1ccc([N+](=O)[O-])o1 | 103 | 20* | -17 | 137 | i | i
O=C(CN1C(=O)NC(CCc2ccccc2)C1=O)NC1CC1 (centres undefined) | 100 | 24* | -1 | 451 | i | i
Cc1cccc(C)c1NC(=O)C1(N2C(=O)CC2c2ccccc2)CCCCC1 (centres undefined) | 100 | 18* | -6 | i | i | i
COc1ccc(OCCOc2ccc(S(=O)(=O)N3CCCC3)cc2[N+](=O)[O-])cc1 | 100 | x | x | 141 | x | x
COc1ccc(C(=O)COC(=O)c2cc(=O)c3ccccc3o2)c(OC)c1 | 99 | x | x | x | x | x
CCn1c(SCc2cccc(F)c2)nnc1-c1cccnc1 | 113 | 19* | -12 | 273 | i | i
c1ccc(-c2nnnn2-c2ccccc2)cc1 | 108 | -14 | 8 | 313 | i | i
Cc1nnc(SCC(=O)N2CCc3ccccc32)s1 | 99 | 16* | 2 | 402 | i | i
CCCCNS(=O)(=O)c1ccc(OCC(=O)OC)cc1 | 99 | 16 | -10 | 6.7* | i | i
CC(C)c1nc2oc3c(NCC4CCCO4)ncnc3c2c2c1CCC2 (centres undefined) | 105 | -16 | -6 | 236 | i | i
COC(=O)C(Cc1cnc(Cl)s1)(C(=O)OC)c1ccc([N+](=O)[O-])cc1[N+](=O)[O-] | 99 | -6 | -2 | 157 | i | i
O=C(NCc1ccccc1)c1ccc(Cl)c(NC2=NC3CS(=O)(=O)CC3S2)c1 (centres undefined) | 96 | -11 | 0 | 754 | i | i
CCCCCc1ccc(OCCOCCn2c[n+](C)c3ccccc32)c(CCCCC)c1 | 115 | 40* | 8 | x | x | x
COc1ccc(S(=O)(=O)N2CCN(CC(=O)Nc3cc(Cl)ccc3Cl)CC2)cc1 | 78 | x | x | 252 | x | x
Cc1ccccc1NC(=O)C1(NC(=O)c2cccc(N3C(=O)CSC3c3ccccc3)c2)CCCCC1 (centres undefined) | x | 20* | -14 | 391 | i | i
COc1ccc(S(=O)(=O)N2CCCCC2)cc1NC(=O)Cc1ccc(Br)cc1 | 99 | x | x | x | x | x
COc1ccccc1Nc1nc(NCc2ccco2)c2ccccc2n1 | 98 | -6 | -3 | 216 | i | i
CCN1C(c2ccccc2)C(C)C(=O)C(C)C1c1ccccc1 (centres undefined) | x | -1 | -20 | 443 | 8.6* | i
COc1ccccc1CNC(=O)COC(=O)c1ccc(S(=O)(=O)N2CCCCC2)cc1 | 81* | x | x | 169 | x | x
O=C(NCCc1ccccc1)C1CCN(c2ncccn2)CC1 | 89* | -13 | 7 | 242 | i | i
Cc1cc(C)n(C(=O)Cc2cn3ccsc3n2)n1 | 101 | 11 | -9 | 72* | i | i
CC1(C)CC(=O)C=C(N2CCNCC2)C1 | 95 | 2 | -2 | 289 | i | i
Cc1cn([C@H]2C[C@H](O)[C@@H](CNCc3cccc(OC4CCCC4)c3)O2)c(=O)[nH]c1=O | 102 | x | x | x | x | x
SMILES | DSG3 Ab inh | GPR7 antagonist | pCIP destab | T cell HTS | CHT PAM | CHT inh
CC1CN(C(=O)COC(=O)c2cncc(Br)c2)CC(C)O1 (centres undefined) | 106 | x | x | x | x | x
Cc1ccc(NC(=O)c2ccccc2OCC(=O)Nc2ccccc2F)cc1S(=O)(=O)N(C)C | u | x | x | 216 | x | x
C[C@H](NC(=O)C1CCN(S(=O)(=O)c2ccccc2)CC1)C(=O)NCc1ccncc1 | 98 | x | x | x | x | x
COC(=O)c1ccc(COc2ccc(-c3nnn(CC(N)=O)n3)cc2)cc1 | 101 | 6 | -1 | 0.0* | i | i
CCN(CC)S(=O)(=O)c1ccc(S(=O)(=O)N(Cc2ccccn2)Cc2ccco2)cc1 | 103 | -3 | 7 | 295 | i | i
COc1ccc(S(=O)(=O)N(C)C[C@H]2OCCCC[C@@H](C)Oc3ccc(N(C)C)cc3C(=O)N([C@H](C)CO)C[C@@H]2C)cc1 | 106 | x | x | x | x | x
COCCn1c(-c2ccc(-c3ccc([N+](=O)[O-])cc3Br)o2)nc2c1c(=O)[nH]c(=O)n2CC(C)C | 78* | -5 | -20 | 209 | i | i
O=C(CCC(=O)N(CC(=O)NC1CCCCC1)c1ccc(F)cc1)Nc1nccs1 | 101 | -4 | 1 | 461 | i | i
O=C(COc1ccc(S(=O)(=O)N2CCCCC2)cc1)NCc1ccncc1 | 61* | -13 | -6 | 420 | i | i
Cc1nn(-c2ccccc2)c(Cl)c1/C=N/NC(=O)OC(C)(C)C | 85 | -12 | -13 | 188 | i | i
CC[C@@H](C)[C@H](NC(=O)OC(C)(C)C)c1nnc(S(=O)(=O)Cc2cc(C)ccc2C)o1 | 104 | 24* | -20 | 179 | i | i
CCOC(=O)c1ccc(NC(=O)CSc2nc(NC(=O)c3ccccc3)c3c(C)c(C)oc3n2)cc1 | 96 | 3 | 14 | i | i | i
COCCn1c(-c2ccc(Cl)cc2)cnc1SCC(=O)NCc1cccs1 | 96 | 20* | -5 | 166 | i | i
COc1cccc(Sc2ccccc2/C=N/NC(N)=O)c1 | 38* | 2 | -1 | 344 | i | i
CCOC(=O)N1CCN(C(=O)c2ccc(CS(=O)Cc3ccc(C)cc3)o2)CC1 (centres undefined) | 94 | -8 | -8 | 43* | i | i
CSc1nc(SCC(=O)O)c2sc3nc(-c4ccccc4)c4c(c3c2n1)CCC4 | 66* | 9 | -12 | x | x | x
COCCN(CC(=O)Nc1cccc(C)c1)S(=O)(=O)c1ccc(S(=O)(=O)N2CCCC2)cc1 | -25* | -6 | 4 | 181 | i | i
Oc1c(CN2CCc3ccccc3C2)cc(Cl)c2cccnc12 | 101 | -9 | 9 | 380 | i | i
O=C(Nc1cccc([N+](=O)[O-])c1)NC1CCCCCCC1 | 116 | -9 | -7 | i | i | i
O=C(Nc1cccc([N+](=O)[O-])c1)c1ccc(CSc2ccccc2)cc1 | 80* | -2 | -1 | 596 | i | i
N#C/C(=C\c1ccccn1)c1nc2ccccc2s1 | 104 | 21* | -398 | 431 | i | i
C/C(=N\OC(=O)c1ccc(F)cc1)c1sc(-c2ccccc2)nc1C | x | -12 | -11 | 294 | i | i
